Test results: ChEMBL document CHEMBL1148673, “Peptidomimetic C5a receptor antagonists with hydrophobic substitutions at the C-terminus: increased receptor specificity and in vivo activity” (Bioorg Med Chem Lett, 2006)

How the values were obtained:
[1] = target: T1, C5a anaphylatoxin chemotactic receptor 1 (Homo sapiens) (UniProt P21730); experiment: Agonist activity at human C5aR in CD88 transfected RBL cells at 286 uM; format: functional, cell-based
T1 sequence (whole entry): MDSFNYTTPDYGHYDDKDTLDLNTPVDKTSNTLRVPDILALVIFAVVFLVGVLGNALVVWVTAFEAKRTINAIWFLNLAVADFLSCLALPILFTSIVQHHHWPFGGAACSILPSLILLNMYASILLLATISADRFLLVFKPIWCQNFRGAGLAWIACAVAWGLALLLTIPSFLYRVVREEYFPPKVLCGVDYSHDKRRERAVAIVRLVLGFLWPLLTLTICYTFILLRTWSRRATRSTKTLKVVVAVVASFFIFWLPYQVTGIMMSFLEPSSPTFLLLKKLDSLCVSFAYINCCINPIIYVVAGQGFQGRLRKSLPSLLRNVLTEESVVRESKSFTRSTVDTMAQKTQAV

[2] = target: T2, C5a anaphylatoxin chemotactic receptor 1 (Homo sapiens, UniProt P21730); experiment: Antagonist activity at human C5aR in CD88 transfected RBL cells assessed as inhibition of C5a-induced glucosaminidase release; format: functional, cell-based
T2 sequence (P21730 whole entry): T1 sequence (whole entry)
Outline: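 Functional antagonism read as inhibition of glucosaminidase release stimulated by C5a from RBL cells transfected with CD88 (RBL+); IC50 in µM.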

[3] = Stability in human liver microsome after 1 hr; format: ADME; details: liver microsomes, read-out: Stability
Outline: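 Compound incubated with human liver microsomes, 1 h at 37 °C; read-out is % of parent remaining.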

[4] = test system: J774.A1; experiment: Inhibition of C5a-induced chemotaxis of mouse J774A.1 cells; format: functional, cell-based
Outline: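 Mouse J774A.1 cells; chemotaxis induced by C5a, inhibition measured and IC50 (µM) determined.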

[5] = target: CYP3A4 (Homo sapiens, UniProt P08684); experiment: Inhibition of CYP3A4 at 10 uM; format: ADME
[6] = target: T2, C5a anaphylatoxin chemotactic receptor 1; experiment: Antagonist activity at human C5aR expressed in human PMN cells assessed as inhibition of glucosaminidase release; format: functional, cell-based
[7] = target: Vasopressin V1a receptor (Homo sapiens, UniProt P37288); experiment: Binding affinity to V1a receptor
[8] = target: Nociceptin receptor (Homo sapiens, UniProt P41146); experiment: Binding affinity to ORL1 receptor
[9] = target: T2, C5a anaphylatoxin chemotactic receptor 1; experiment: Inhibition of C5a binding to human C5aR expressed in HEK293 cells; format: cell-based
[10] = target: Melanocortin receptor 4 (Homo sapiens, UniProt P32245); experiment: Binding affinity to MC4 receptor
[11] = target: T3, Substance-K receptor (Homo sapiens, UniProt P21452); experiment: Binding affinity to NK2 receptor
T3 sequence (P21452 whole entry): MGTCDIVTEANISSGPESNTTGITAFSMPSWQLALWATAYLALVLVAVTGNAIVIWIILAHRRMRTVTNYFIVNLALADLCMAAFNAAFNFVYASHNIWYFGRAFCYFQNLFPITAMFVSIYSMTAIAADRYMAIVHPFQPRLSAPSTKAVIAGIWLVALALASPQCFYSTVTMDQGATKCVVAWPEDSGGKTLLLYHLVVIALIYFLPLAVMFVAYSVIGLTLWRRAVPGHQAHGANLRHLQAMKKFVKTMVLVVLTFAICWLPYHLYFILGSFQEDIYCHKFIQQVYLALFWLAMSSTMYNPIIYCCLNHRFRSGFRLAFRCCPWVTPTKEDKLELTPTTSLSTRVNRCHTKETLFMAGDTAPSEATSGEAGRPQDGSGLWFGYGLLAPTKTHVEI

Chain of CYP3A4 (P08684 whole entry): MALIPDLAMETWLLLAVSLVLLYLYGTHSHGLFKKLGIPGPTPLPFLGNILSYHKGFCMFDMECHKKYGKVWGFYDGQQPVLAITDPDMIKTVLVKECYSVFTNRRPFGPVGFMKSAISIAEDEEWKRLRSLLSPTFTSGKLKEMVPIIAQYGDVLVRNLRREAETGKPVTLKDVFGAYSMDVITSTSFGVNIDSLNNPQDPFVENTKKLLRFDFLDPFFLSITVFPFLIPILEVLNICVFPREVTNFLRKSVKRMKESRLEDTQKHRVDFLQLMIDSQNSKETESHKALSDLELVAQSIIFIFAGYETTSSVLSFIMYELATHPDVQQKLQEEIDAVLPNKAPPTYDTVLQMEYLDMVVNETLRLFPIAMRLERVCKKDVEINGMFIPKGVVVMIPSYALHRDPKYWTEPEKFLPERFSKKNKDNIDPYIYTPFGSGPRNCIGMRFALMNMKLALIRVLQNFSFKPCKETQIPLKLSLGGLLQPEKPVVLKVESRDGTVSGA
Chain of Melanocortin receptor 4 (P32245 whole entry): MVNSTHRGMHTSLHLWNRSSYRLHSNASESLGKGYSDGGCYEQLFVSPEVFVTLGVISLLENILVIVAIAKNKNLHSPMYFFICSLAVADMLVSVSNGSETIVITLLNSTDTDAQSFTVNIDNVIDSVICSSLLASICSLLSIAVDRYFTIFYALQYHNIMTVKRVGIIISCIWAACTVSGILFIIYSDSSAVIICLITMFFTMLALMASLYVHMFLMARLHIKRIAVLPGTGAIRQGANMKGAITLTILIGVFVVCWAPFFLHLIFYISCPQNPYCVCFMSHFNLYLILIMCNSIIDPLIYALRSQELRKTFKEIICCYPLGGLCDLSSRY
Chain of Nociceptin receptor (P41146 whole entry): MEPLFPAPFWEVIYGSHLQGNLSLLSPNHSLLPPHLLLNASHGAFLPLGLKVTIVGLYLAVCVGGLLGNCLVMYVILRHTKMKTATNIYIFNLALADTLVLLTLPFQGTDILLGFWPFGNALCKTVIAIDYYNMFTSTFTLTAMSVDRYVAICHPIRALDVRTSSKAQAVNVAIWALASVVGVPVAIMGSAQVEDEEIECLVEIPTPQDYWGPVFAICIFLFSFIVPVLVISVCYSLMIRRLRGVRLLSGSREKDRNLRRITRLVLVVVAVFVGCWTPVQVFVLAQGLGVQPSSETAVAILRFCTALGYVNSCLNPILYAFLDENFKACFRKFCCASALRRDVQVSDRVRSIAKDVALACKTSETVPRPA
Chain of Vasopressin V1a receptor (P37288 whole entry): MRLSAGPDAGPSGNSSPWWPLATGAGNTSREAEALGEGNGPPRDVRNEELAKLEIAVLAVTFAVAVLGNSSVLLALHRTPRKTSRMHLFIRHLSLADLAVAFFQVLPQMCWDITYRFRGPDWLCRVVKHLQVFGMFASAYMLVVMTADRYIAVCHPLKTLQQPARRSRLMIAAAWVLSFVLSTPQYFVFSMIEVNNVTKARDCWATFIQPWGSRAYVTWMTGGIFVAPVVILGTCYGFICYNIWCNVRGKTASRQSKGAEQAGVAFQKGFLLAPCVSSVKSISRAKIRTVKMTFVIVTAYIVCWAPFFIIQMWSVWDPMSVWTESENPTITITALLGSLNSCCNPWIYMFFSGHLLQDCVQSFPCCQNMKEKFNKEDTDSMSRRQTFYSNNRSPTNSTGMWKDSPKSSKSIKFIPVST

| SMILES | Activity [1] [%] | IC50 [2] [nM] | remaining at 1 h [3] [%] | further results |
| --- | --- | --- | --- | --- |
| CC(=O)N[C@@H](Cc1ccccc1)C(=O)N[C@@H](CCCN)C(=O)N1CCC[C@H]1C(=O)N[C@@H](CCC(C)C)C(=O)N[C@H](Cc1ccc(F)cc1)C(=O)N[C@H](Cc1ccccc1)C(N)=O | 0 | – | – | – |
| CC(=O)N[C@@H](Cc1ccccc1)C(=O)N[C@@H](CCCN)C(=O)N1CCC[C@H]1C(=O)N[C@H](CCC(C)C)C(=O)N[C@H](Cc1cccc(Cl)c1)C(=O)N[C@H](Cc1ccccc1)C(N)=O | 1.2 | – | – | – |
| CC(=O)N[C@@H](Cc1ccccc1)C(=O)N[C@@H](CCCN)C(=O)N1CCC[C@H]1C(=O)N[C@H](CCC(C)C)C(=O)N[C@@H](Cc1c[nH]c2ccccc12)C(=O)N[C@@H](Cc1ccccc1)C(N)=O | – | 63 | 37 | – |
| CC(=O)N[C@@H](Cc1ccccc1)C(=O)N[C@H]1CCCNC(=O)[C@H](CCCN=C(N)N)NC(=O)[C@H](Cc2c[nH]c3ccccc23)NC(=O)[C@@H](CC2CCCCC2)NC(=O)[C@@H]2CCCN2C1=O | – | – | 10 | IC50 [4]: 7100 nM; inhibition at 10 µM [5]: 77% |
| CC(=O)N[C@@H](Cc1ccccc1)C(=O)N[C@@H](CCCN)C(=O)N1CCC[C@H]1C(=O)N[C@H](CCC(C)C)C(=O)N[C@H](Cc1ccc(Cl)c(Cl)c1)C(=O)N[C@H](Cc1ccccc1)C(N)=O | 7.2 | – | – | – |
| CC(=O)N[C@@H](Cc1ccccc1)C(=O)N[C@@H](CCCN)C(=O)N1CCC[C@H]1C(=O)N[C@H](CCC(C)C)C(=O)N[C@@H](Cc1ccc(Cl)c(Cl)c1)C(=O)N[C@@H](Cc1ccccc1)C(N)=O | – | 116 | 49 | – |
| CC(=O)N[C@@H](Cc1ccccc1)C(=O)N[C@@H](CCCN)C(=O)N1CCC[C@H]1C(=O)N[C@H](CCC(C)C)C(=O)N[C@H](Cc1csc2ccccc12)C(=O)N[C@H](Cc1ccccc1)C(N)=O | 0 | – | – | – |
| CC(C)CC[C@@H](NC(=O)[C@@H]1CCCN1C(=O)[C@H](CCCN)NC(=O)[C@H](Cc1ccccc1)NC(=O)[C@@H]1CC(=O)NC(=O)N1)C(=O)N[C@@H](Cc1ccc(F)cc1)C(=O)N[C@@H](Cc1ccccc1)C(N)=O | – | 39 | 80 | IC50 [6]: 41 nM; IC50 [7]: 740 nM; IC50 [8]: > 50000 nM; IC50 [9]: 111 nM; IC50 [10]: 13000 nM; IC50 [4]: 420 nM; IC50 [11]: 710 nM; inhibition at 10 µM [5]: 38% |
| CC(=O)N[C@@H](Cc1ccccc1)C(=O)N[C@@H](CCCN)C(=O)N1CCC[C@H]1C(=O)N[C@H](CCC(C)C)C(=O)N[C@H](Cc1c[nH]c2ccccc12)C(=O)N[C@H](Cc1ccccc1)C(N)=O | 0 | – | – | – |
| CC(C)CC[C@H](NC(=O)[C@@H]1CCCN1C(=O)[C@H](CCCN)NC(=O)[C@H](Cc1ccccc1)NC(=O)[C@@H]1CC(=O)NC(=O)N1)C(=O)N[C@@H](Cc1ccc(F)cc1)C(=O)N[C@H](Cc1ccccc1)C(N)=O | 0 | – | – | – |
